From ChEMBL document CHEMBL1155418, “Synthesis and structure-activity relationships of N3-pyridylpyrazinones as corticotropin-releasing factor-1 (CRF1) receptor antagonists” (Bioorg Med Chem Lett, 2010)

Columns and labels:
[1] = Dissociation constant, pKa at pH 2 to 11 by spectrophotometric titration method; format: physicochemical
In short: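 pKa determined by a spectrophotometric titration method.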

[2] = species: Homo sapiens; assay: Metabolic stability in human liver microsomes assessed as compound remaining after 10 mins
[3] = species: Rattus norvegicus; assay: Metabolic stability in rat liver microsomes assessed as compound remaining after 10 mins
[4] = molecular target: T1, Corticotropin-releasing factor receptor 1 (Rattus norvegicus, UniProt P35353); assay: Displacement of [125I]Tyr-ovine-CRF from CRF1 receptor in rat frontal cortex homogenate by gamma counting; format: tissue-based
T1 sequence (P35353 whole entry): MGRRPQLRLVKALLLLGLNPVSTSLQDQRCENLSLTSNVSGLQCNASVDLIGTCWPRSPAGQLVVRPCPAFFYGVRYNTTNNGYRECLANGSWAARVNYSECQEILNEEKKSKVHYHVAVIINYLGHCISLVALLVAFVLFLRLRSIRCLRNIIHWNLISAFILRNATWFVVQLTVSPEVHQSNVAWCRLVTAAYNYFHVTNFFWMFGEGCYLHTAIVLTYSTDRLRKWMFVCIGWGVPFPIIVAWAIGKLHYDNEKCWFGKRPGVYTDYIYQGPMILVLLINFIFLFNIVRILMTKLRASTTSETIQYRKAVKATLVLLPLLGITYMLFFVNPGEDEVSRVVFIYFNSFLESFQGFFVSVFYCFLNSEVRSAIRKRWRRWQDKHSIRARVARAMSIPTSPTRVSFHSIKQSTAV

Row | SMILES | pKa [1] | remaining at 10 min [2] [%] | remaining at 10 min [3] [%] | IC50 [4] [nM]
1 | COc1ccc(Nc2nc(Cl)cn([C@H](C)C3CC3)c2=O)c(C)n1 | 3.2 | 89 | 60 | 11
2 | COc1ccc(Nc2nc(Cl)cn([C@H](C)C3CC3)c2=O)c(C(F)(F)F)n1 | < 2 | – | – | 1.6
3 | CCOc1nc(C)c(Nc2nc(Cl)cn([C@H](C)C3CC3)c2=O)cc1C | – | 93 | 81 | 2.7
4 | Cc1nc(C(F)(F)F)ccc1Nc1nc(Cl)cn([C@H](C)C2CC2)c1=O | – | – | – | 720
5 | COC[C@@H](C1CC1)n1cc(Cl)nc(Nc2ccc(OC(F)F)nc2C)c1=O | – | – | – | 0.8
6 | Cc1cc(Nc2nc(Cl)cn([C@H](C)C3CC3)c2=O)c(C)nc1N1CCCC1 | – | 57 | 26 | 6.8
7 | Cc1cc(C)c(Nc2nc(Cl)cn([C@H](C)C3CC3)c2=O)c(C)n1 | 7.9 | 87 | 76 | 65
8 | COc1nc(C)nc(C#N)c1Nc1nc(Cl)cn([C@H](C)C2CC2)c1=O | – | – | – | 140
9 | Cc1cc(Nc2nc(Cl)cn([C@H](C)C3CC3)c2=O)c(C)nc1N(C)C | – | 54 | 29 | 0.68
10 | COC[C@H](C1CC1)n1cc(Cl)nc(Nc2c(C)nc(OC)nc2OC)c1=O | – | 45 | 18 | 90
11 | COc1nc(C)c(Nc2nc(Cl)cn([C@H](C)C3CC3)c2=O)cc1C | 3.6 | 77 | 55 | –
12 | Cc1cc(OC(F)F)nc(C)c1Nc1nc(Cl)cn([C@H](C)C2CC2)c1=O | < 2 | 89 | 84 | 2.1
13 | Cc1cc(Nc2nc(Cl)cn([C@H](C)C3CC3)c2=O)c(C)nc1OC(F)F | < 2 | 100 | 86 | –
14 | COC[C@H](C1CC1)n1cc(Cl)nc(Nc2c(C)cc(OC(F)F)nc2C)c1=O | – | – | – | 4.7
15 | COc1nc(C)c(Nc2nc(Cl)cn([C@H](C)C3CC3)c2=O)c(OC)n1 | – | 86 | 81 | 240
16 | CC[C@H](C)[C@H](NC(=O)[C@H](CC(=O)O)NC(=O)[C@H](CC(C)C)NC(=O)[C@H](CC(C)C)NC(=O)[C@H](CCCCN)NC(=O)[C@H](CCCN=C(N)N)NC(=O)[C@H](CC(N)=O)NC(=O)[C@H](CO)NC(=O)[C@H](Cc1cnc[nH]1)NC(=O)[C@H](C)NC(=O)[C@H](CCC(N)=O)NC(=O)[C@H](CCC(N)=O)NC(=O)[C@H](C)NC(=O)[C@H](CC(C)C)NC(=O)[C@H](CCC(N)=O)NC(=O)[C@H](CC(=O)O)NC(=O)[C@H](C)NC(=O)[C@H](CCCCN)NC(=O)[C@@H](NC(=O)[C@H](CCSC)NC(=O)[C@H](CCC(=O)O)NC(=O)[C@H](CC(C)C)NC(=O)[C@@H](NC(=O)[C@H](CCC(=O)O)NC(=O)[C@H](CCCN=C(N)N)NC(=O)[C@H](CC(C)C)NC(=O)[C@H](CC(C)C)NC(=O)[C@H](Cc1cnc[nH]1)NC(=O)[C@H](Cc1ccccc1)NC(=O)[C@@H](NC(=O)[C@H](CC(C)C)NC(=O)[C@H](CC(=O)O)NC(=O)[C@H](CC(C)C)NC(=O)[C@H](CO)NC(=O)[C@@H](NC(=O)[C@@H]1CCCN1C(=O)[C@@H]1CCCN1C(=O)[C@H](CCC(=O)O)NC(=O)[C@H](CCC(N)=O)NC(=O)[C@@H](N)CO)[C@@H](C)CC)[C@@H](C)O)C(C)C)[C@@H](C)O)C(=O)N[C@@H](C)C(N)=O | – | – | – | 2.9
17 | Cc1nc(OC(F)F)ccc1Nc1nc(Cl)cn([C@H](C)C2CC2)c1=O | < 2 | – | – | 1.2
18 | COc1ccc(Nc2nc(Cl)cn([C@H](C)C3CC3)c2=O)c(OC)n1 | – | 43 | 25 | 17
19 | COc1nc(C(F)(F)F)c(Nc2nc(Cl)cn([C@H](C)C3CC3)c2=O)cc1C | – | – | – | 1.2
20 | COC[C@H](C1CC1)n1cc(Cl)nc(Nc2ccc(OC(F)F)nc2C)c1=O | – | – | – | 1.2
21 | COc1cc(C)c(Nc2nc(Cl)cn([C@H](C)C3CC3)c2=O)c(C)n1 | 3.8 | 79 | 81 | 12
22 | COC[C@@H](C1CC1)n1cc(Cl)nc(Nc2c(C)nc(OC)nc2OC)c1=O | – | 71 | 25 | 31
